pIC50: −log10 of the molar value.
Molecular target: T1, Nuclear receptor subfamily 1 group I member 2 (Homo sapiens, UniProt O75469)
T1 sequence (O75469 whole entry): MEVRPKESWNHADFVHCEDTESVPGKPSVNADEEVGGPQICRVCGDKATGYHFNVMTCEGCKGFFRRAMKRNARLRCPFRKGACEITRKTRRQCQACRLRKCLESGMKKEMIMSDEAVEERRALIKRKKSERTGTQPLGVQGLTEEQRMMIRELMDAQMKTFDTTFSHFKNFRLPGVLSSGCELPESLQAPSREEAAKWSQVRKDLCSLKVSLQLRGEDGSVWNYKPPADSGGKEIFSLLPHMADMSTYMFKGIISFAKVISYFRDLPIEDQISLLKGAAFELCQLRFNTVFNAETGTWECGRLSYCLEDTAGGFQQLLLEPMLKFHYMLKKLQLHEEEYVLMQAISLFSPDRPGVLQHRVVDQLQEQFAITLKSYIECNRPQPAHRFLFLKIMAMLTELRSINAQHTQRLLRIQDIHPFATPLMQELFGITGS
Assay: Activity at human PXR receptor transfected in human HepG2 cells assessed as receptor activation at 2 uM by luciferase based reporter gene assay relative to rifampin
Type: cell-based
Settings: hepg2, 2 µM
Outline: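 HepG2 cells transfected with human PXR cDNA and a luciferase reporter construct driven by the CYP3A4 gene. Cells were exposed to test article, and luciferase activity was read by chemiluminescence. Rifampin at 10 µM served as the positive control.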

| Structure (SMILES) | Activity [%] |
| --- | --- |
| C[C@@](O)(c1ccc(C(=O)N(C2CC2)[C@H]2CC[C@H](CCC(N)=O)CC2)cc1)C(F)(F)F | 5 |
| C[C@](O)(c1ccc(C(=O)N(C2CCC(CC(N)=O)CC2)C2CC2)cc1)C(F)(F)F (mixture of isomers) | 1 |

Second part, the molecule after the results:

| Activity [%] | Structure (SMILES) |
| --- | --- |
| 75 | C[C@@](O)(c1ccc(C(=O)N(C2CC2)[C@H]2CC[C@H](CC#N)CC2)cc1)C(F)(F)F |
| 3 | C[C@](O)(c1ccc(C(=O)N(C2CC2)C2CCN(CC3(C#N)CC3)CC2)cc1)C(F)(F)F |
| 6.5 | C[C@](O)(c1ccc(C(=O)N(C2CC2)[C@H]2CC[C@H](CC3(C(N)=O)CC3)CC2)cc1)C(F)(F)F |
| 60 | CC(C)(C#N)C[C@H]1CC[C@H](N(C(=O)c2ccc([C@](C)(O)C(F)(F)F)cc2)C2CC2)CC1 |

Test system: not listed separately
Assay: Fraction unbound in rat plasma
Type: ADME, cell-free
Settings: not given
Outline: (§1)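 Unbound fraction (fu) in plasma was measured with a 4 h ultracentrifugation protocol, with samples analyzed by mass spectrometry.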

| fraction unbound | Structure (SMILES) |
| --- | --- |
| 0.048 | C[C@](O)(c1ccc(C(=O)N(C2CC2)[C@H]2CC[C@H](CC3(C(N)=O)CC3)CC2)cc1)C(F)(F)F |

Test system: not listed separately
Assay: Fraction unbound in human plasma
Type: ADME, cell-free
Settings: not given
Outline: as §1

| fraction unbound | Structure (SMILES) |
| --- | --- |
| 0.12 | C[C@](O)(c1ccc(C(=O)N(C2CC2)[C@H]2CC[C@H](CC3(C(N)=O)CC3)CC2)cc1)C(F)(F)F |

Test system: not listed separately
Assay: Metabolic stability in human hepatocyte assessed as compound remaining after 90 mins
Type: ADME, cell-based
Settings: hepatocytes, read-out: Stability

| remaining at 1.5 h [%] | Structure (SMILES) |
| --- | --- |
| 32 | C[C@@](O)(c1ccc(C(=O)N(C2CC2)[C@H]2CC[C@H](CCC(N)=O)CC2)cc1)C(F)(F)F |
| > 90 | C[C@](O)(c1ccc(C(=O)N(C2CC2)[C@H]2CC[C@H](CC3(C(N)=O)CC3)CC2)cc1)C(F)(F)F |

Test system: not listed separately
Assay: Metabolic stability in human liver microsome assessed as compound remaining after 30 mins
Type: ADME
Settings: liver microsomes, read-out: Stability

| remaining at 0.5 h [%] | Structure (SMILES) |
| --- | --- |
| > 90 | C[C@@](O)(c1ccc(C(=O)N(C2CC2)[C@H]2CC[C@H](CC#N)CC2)cc1)C(F)(F)F |
| > 90 | C[C@@](O)(c1ccc(C(=O)N(C2CC2)[C@H]2CC[C@H](CCC(N)=O)CC2)cc1)C(F)(F)F |
| 86 | C[C@](O)(c1ccc(C(=O)N(C2CC2)C2CCN(CC3(C#N)CC3)CC2)cc1)C(F)(F)F |
| > 90 | C[C@](O)(c1ccc(C(=O)N(C2CC2)[C@H]2CC[C@H](CC3(C(N)=O)CC3)CC2)cc1)C(F)(F)F |
| > 90 | CC(C)(C#N)C[C@H]1CC[C@H](N(C(=O)c2ccc([C@](C)(O)C(F)(F)F)cc2)C2CC2)CC1 |

Test system: HeLa
Assay: Cytotoxicity against human HeLa cells
Type: functional, cell-based
Settings: not given

| Structure (SMILES) | pIC50 |
| --- | --- |
| C[C@@](O)(c1ccc(C(=O)N(C2CC2)[C@H]2CC[C@H](CCC(N)=O)CC2)cc1)C(F)(F)F | < 5.00 |
| C[C@](O)(c1ccc(C(=O)N(C2CC2)C2CCN(CC3(C#N)CC3)CC2)cc1)C(F)(F)F | < 5.00 |
| C[C@](O)(c1ccc(C(=O)N(C2CC2)[C@H]2CC[C@H](CC3(C(N)=O)CC3)CC2)cc1)C(F)(F)F | 5.10 |
| C[C@](O)(c1ccc(C(=O)N(C2CC2)[C@H]2CC[C@H](c3cccnc3)CC2)cc1)C(F)(F)F | 5.60 |

Test system: not listed separately
Assay: Clearance in rat at 0.51 mg/kg, iv
Type: ADME, organism-based
Parameters: dose 0.51 mg/kg, route intravenous
Settings: in vivo
Outline: (§2)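 Rats received each compound both iv (0.39, 0.50 or 0.51 mg/kg, depending on compound) and orally at 2.0 mg/kg. Plasma clearance was taken from the iv arm and oral bioavailability (%F) from the po dose.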

| clearance [mL/min/kg] | Structure (SMILES) |
| --- | --- |
| 50 | C[C@@](O)(c1ccc(C(=O)N(C2CC2)[C@H]2CC[C@H](CCC(N)=O)CC2)cc1)C(F)(F)F |

Test system: not listed separately
Assay: Metabolic stability in rat liver microsome assessed as compound remaining after 30 mins
Type: ADME
Settings: liver microsomes, read-out: Stability

| remaining at 0.5 h [%] | Structure (SMILES) |
| --- | --- |
| 73 | C[C@@](O)(c1ccc(C(=O)N(C2CC2)[C@H]2CC[C@H](CC#N)CC2)cc1)C(F)(F)F |
| > 90 | C[C@@](O)(c1ccc(C(=O)N(C2CC2)[C@H]2CC[C@H](CCC(N)=O)CC2)cc1)C(F)(F)F |
| 28 | C[C@](O)(c1ccc(C(=O)N(C2CC2)C2CCN(CC3(C#N)CC3)CC2)cc1)C(F)(F)F |
| > 90 | C[C@](O)(c1ccc(C(=O)N(C2CC2)[C@H]2CC[C@H](CC3(C(N)=O)CC3)CC2)cc1)C(F)(F)F |
| 77 | CC(C)(C#N)C[C@H]1CC[C@H](N(C(=O)c2ccc([C@](C)(O)C(F)(F)F)cc2)C2CC2)CC1 |

Test system: not listed separately
Assay: Oral bioavailability in rat at 2.0 mg/kg
Type: ADME, organism-based
Settings: in vivo
Outline: as §2

| bioavailability [%] | Structure (SMILES) |
| --- | --- |
| 22 | C[C@@](O)(c1ccc(C(=O)N(C2CC2)[C@H]2CC[C@H](CCC(N)=O)CC2)cc1)C(F)(F)F |

Test system: not listed separately
Assay: Metabolic stability in rat hepatocyte assessed as compound remaining after 90 mins
Type: ADME, cell-based
Settings: hepatocytes, read-out: Stability

| remaining at 1.5 h [%] | Structure (SMILES) |
| --- | --- |
| < 5 | C[C@@](O)(c1ccc(C(=O)N(C2CC2)[C@H]2CC[C@H](CCC(N)=O)CC2)cc1)C(F)(F)F |
| 73 | C[C@](O)(c1ccc(C(=O)N(C2CC2)[C@H]2CC[C@H](CC3(C(N)=O)CC3)CC2)cc1)C(F)(F)F |
